ChEMBL document CHEMBL2040781, “Design, synthesis, and biological evaluation of chromone-based p38 MAP kinase inhibitors” (J Med Chem, 2011)
The source made the active and inactive calls. No cut-off for these calls is given here.

What was measured:
Format in all cases: cell-based
[1] = target: T1, Mitogen-activated protein kinase 14 (Homo sapiens, UniProt Q16539); assay: Inhibition of anisomycin-induced p38alpha MAPK signalling in human MCF7 cells assessed as inhibition of HSP27 activation at 10 uM after 30 mins by SDS PAGE analysis
T1 sequence (Q16539 whole entry): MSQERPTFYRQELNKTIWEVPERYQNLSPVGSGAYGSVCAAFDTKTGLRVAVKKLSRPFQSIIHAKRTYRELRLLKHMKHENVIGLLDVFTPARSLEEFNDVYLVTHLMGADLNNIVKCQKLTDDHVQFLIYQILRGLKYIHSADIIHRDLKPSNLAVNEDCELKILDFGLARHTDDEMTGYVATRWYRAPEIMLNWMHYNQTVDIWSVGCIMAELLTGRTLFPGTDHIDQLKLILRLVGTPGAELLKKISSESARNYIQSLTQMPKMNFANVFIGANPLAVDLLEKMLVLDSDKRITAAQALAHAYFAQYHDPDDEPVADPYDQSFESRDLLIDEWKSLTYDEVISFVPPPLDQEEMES
In short: (§1)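 MCF-7 cells were preincubated with the compound at the indicated doses for 30 min, then stimulated with 10 μg/mL anisomycin for another 30 min. Total cell lysates were resolved by SDS-PAGE and immunoblotted with antibodies against phosphorylated ATF2, p38 and HSP27, with tubulin as the loading control.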

[2] = target: Dual specificity mitogen-activated protein kinase kinase 3 (Homo sapiens) (UniProt P46734); assay: Inhibition of anisomycin-induced MKK3 phosphorylation in human MCF7 cells at 1 to 10 uM after 30 mins by SDS PAGE analysis
Chain of Dual specificity mitogen-activated protein kinase kinase 3 (Homo sapiens) (P46734 whole entry): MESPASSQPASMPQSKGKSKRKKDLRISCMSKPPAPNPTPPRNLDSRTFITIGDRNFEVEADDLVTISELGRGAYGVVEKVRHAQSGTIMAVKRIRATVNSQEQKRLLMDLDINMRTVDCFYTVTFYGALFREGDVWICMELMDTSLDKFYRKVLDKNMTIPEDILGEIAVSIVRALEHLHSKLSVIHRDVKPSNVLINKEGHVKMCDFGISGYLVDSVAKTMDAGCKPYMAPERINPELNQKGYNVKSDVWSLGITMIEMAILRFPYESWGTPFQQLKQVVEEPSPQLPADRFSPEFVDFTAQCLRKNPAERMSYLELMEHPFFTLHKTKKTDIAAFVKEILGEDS

[3] = target: T1, Mitogen-activated protein kinase 14; assay: Inhibition of anisomycin-induced p38alpha MAPK signalling in human MCF7 cells assessed as inhibition of ATF2 activation at 10 uM after 30 mins by SDS PAGE analysis; in short: as §1
[4] = target: T1, Mitogen-activated protein kinase 14; assay: Inhibition of p38alpha phosphorylation in human MCF7 cells at 0.5 to 10 uM after 30 mins by SDS PAGE analysis
In short: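 MCF-7 cells were preincubated with compound for 30 min, then stimulated with 10 μg/mL anisomycin for another 30 min. Total cell lysates were resolved by SDS-PAGE and immunoblotted for phosphorylated ATF2, p38 and HSP27, with tubulin as the loading control.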

[5] = target: T1, Mitogen-activated protein kinase 14; assay: Inhibition of anisomycin-induced p38alpha MAPK signalling in human MCF7 cells assessed as inhibition of HSP27 activation at 0.5 uM after 30 mins by SDS PAGE analysis; in short: as §1
[6] = target: T1, Mitogen-activated protein kinase 14; assay: Inhibition of anisomycin-induced p38alpha MAPK signalling in human MCF7 cells assessed as inhibition of ATF2 activation at 0.5 uM after 30 mins by SDS PAGE analysis; in short: as §1

Imax [1]: Active | inhibition [2]: inactive | Imax [3]: Active | inhibition [4]: Active | inhibition [5]: Active | inhibition [6]: Active
Compound: O=c1c(-c2ccc(F)cc2)c(-c2ccnc(NC3CCCCC3)c2)oc2ccccc12
